Sampled rows, rich in hits. Any-hit rate of the full collection: about 1.5%.
CXCR6 inh: blocks human CXCR6 beta-arrestin recruitment | O00574 | CHO-K1 PathHunter CXCR6 beta-arrestin, luminescence | inhibition, % at 20 µM | 0.36% of 360,000 active | AID 602244; in the data active means inhibition above about 34%, passing the limit was not always enough;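 further: antagonist mode with CXCL16 agonist at 10 nM final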
hiPSC survival: hiPSC single-cell survival enhancement. ATPlite luminescence; 100% = ROCK inhibitor wells, 0% = DMSO. survival enhancement, % at 20 µM. 0.044% of 360,000 active; in the data active means survival enhancement above about 18%;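 further: cells exposed to compounds for 16 hours before the ATP read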
EBI2 block: blocks human EBI2 receptor beta-arrestin signaling | EBI2 beta-arrestin recruitment, luminescence, 7a,25-OHC stimulated | AID 651636 | inhibition, % at 5 µM | 0.81% of 360,000 active | P32249; in the data active means inhibition above about 38%;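 further: enzyme fragment complementation signal reports receptor beta-arrestin coupling in cells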
Target sequence (P32249 whole entry, looked up, the tested form may be a part): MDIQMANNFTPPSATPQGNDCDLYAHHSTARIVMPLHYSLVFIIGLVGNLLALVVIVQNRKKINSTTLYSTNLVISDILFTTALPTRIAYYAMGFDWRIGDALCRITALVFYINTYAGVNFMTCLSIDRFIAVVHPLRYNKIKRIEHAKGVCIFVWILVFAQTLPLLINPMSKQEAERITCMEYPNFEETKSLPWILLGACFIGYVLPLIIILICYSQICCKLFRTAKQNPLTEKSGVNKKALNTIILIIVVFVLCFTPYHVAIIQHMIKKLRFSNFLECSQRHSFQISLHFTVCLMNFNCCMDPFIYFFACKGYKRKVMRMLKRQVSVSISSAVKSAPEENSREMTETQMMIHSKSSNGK
CCR6 antagonist: antagonists of human CCR6 receptor; P51684; CHO-K1 CCR6 PathHunter beta-arrestin, luminescence, CCL20-stimulated; inhibition, % at 20 µM; 0.49% of 340,000 active;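 active means compounds whose inhibition of the agonist-driven luminescence signal at 20 µM reaches about 50%, limit read from the data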;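 further: cells stimulated with CCL20 at 14 nM final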
APJ antag: antagonists of human APJ apelin receptor. P35414. CHO-K1 APJ beta-arrestin complementation, luminescence. inhibition, % at 20 µM. 0.32% of 330,000 active;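 active means inhibition above about 40% at 20 µM, limit read from the data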;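 further: cells challenged with 10 nM apelin-13 agonist together with compound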
APJ agonist: APJ receptor agonism; 0.11% of 330,000 active; CHO-K1 APJ PathHunter beta-arrestin, luminescence; 0% DMSO wells, 100% apelin; P35414; AID 2520; activation, % at 20 µM;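 active means activation more than six SD over the plate average, tested at 20 µM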
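Assay system: CHO-K1 cells stably expressing ProLink-tagged human APJ and arrestin–beta-gal acceptor. Compound dosing: 20 µM single point, 1% DMSO. Times: 16-18 h seeding, 90 min dark compound exposure, 60 min detection. Detection: beta-gal luminescence. Evaluation: APJ–arrestin association signal. Controls: negative DMSO alone, positive Apelin-13 at 10 nM.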
EBI2 antag conf: confirmation of human EBI2 receptor antagonists | inhibition, % at 5 µM | shares compounds with EBI2 block | AID 651997 | EBI2 beta-arrestin luminescence, 7a,25-OHC antagonism | 29% of 2,400 active;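 active means inhibition of at least 50%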
EBI2 agonist: counter-screen for EBI2 antagonists: EBI2 agonist activity; shares compounds with EBI2 block; EBI2-expressing cells, agonist mode, luminescence, 60 min; 0% vehicle, 100% 7α,25-dihydroxycholesterol control; activation, % at 5 µM; 2,400 tested, under 10 active; AID 652000;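 active means activation of at least 50%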
bGal cs: inhibits E. coli beta-galactosidase, counter-screen for EBI2 antagonists; shares compounds with EBI2 block; purified beta-galactosidase, luminescent Galacton Star, 15 min; inhibition, % at 5 µM; 1% of 2,400 active; AID 652176;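 active means replicate-average signal at least 3 plate SD below neutral wells, shown as high inhibition, flagging enzyme-inhibiting false positives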;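 further: higher means stronger loss of beta-gal luminescence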
Numbers stand for hits.

What do the screens show for `COc1ccc(-n2c(-c3ccco3)nc3c(cnn3-c3ccc(C)cc3)c2=O)cc1`?
CXCR6 inh: inactive; hiPSC survival: inactive; EBI2 block: 43; CCR6 antagonist: inactive; APJ antag: inactive; APJ agonist: inactive; EBI2 antag conf: inactive; EBI2 agonist: inactive; bGal cs: inactive

What do the screens show for `CSc1ccc(/C=C/C(=O)c2ccc(NC(C)=O)cc2)cc1`?
CXCR6 inh: inactive; hiPSC survival: inactive; EBI2 block: 80.5; CCR6 antagonist: inactive; APJ antag: inactive; APJ agonist: inactive; EBI2 antag conf: inactive; EBI2 agonist: inactive; bGal cs: inactive

What do the screens show for `Cc1ccc(-n2c(Cc3cccn3C)nnc2SCC(=O)Nc2ccc3c(c2)OCO3)cc1`?
CXCR6 inh: inactive; hiPSC survival: inactive; EBI2 block: inactive; CCR6 antagonist: inactive; APJ antag: inactive; APJ agonist: inactive

Results for CC1(CO)COC2(OC1)C(=O)Nc1ccccc12 (stereo not drawn) ?
CXCR6 inh: inactive; hiPSC survival: inactive; EBI2 block: inactive; CCR6 antagonist: inactive; APJ antag: inactive; APJ agonist: inactive

How did Cc1ccc2nc(SCC(=O)Nc3cccc(F)c3)nc(=O)n2c1 do in these assays?
CXCR6 inh: inactive; hiPSC survival: inactive; EBI2 block: inactive; CCR6 antagonist: inactive; APJ antag: inactive; APJ agonist: inactive

How did O=C(NCc1ccc2c(c1)OCO2)C1CCN(C(=O)Nc2ccc(Cl)cc2)CC1 do in these assays?
CXCR6 inh: inactive; hiPSC survival: inactive; EBI2 block: 46.0; CCR6 antagonist: inactive; APJ antag: inactive; APJ agonist: inactive; EBI2 antag conf: inactive; EBI2 agonist: inactive; bGal cs: inactive

How did CC(=O)Nc1ccc(S(=O)(=O)NCCC(=O)OCc2csc(CC(=O)Nc3ccccc3C)n2)cc1 do in these assays?
CXCR6 inh: inactive; hiPSC survival: inactive; EBI2 block: inactive; CCR6 antagonist: inactive; APJ antag: inactive; APJ agonist: inactive

Results for Cc1ccc(Oc2cnc3ccccc3n2)cc1 ?
CXCR6 inh: inactive; hiPSC survival: inactive; EBI2 block: inactive; CCR6 antagonist: inactive; APJ antag: inactive; APJ agonist: inactive

Results for Cc1nc(-c2c(C(F)(F)F)noc2-c2ccc(O)cc2O)cs1 ?
CXCR6 inh: inactive; hiPSC survival: inactive; EBI2 block: inactive; CCR6 antagonist: inactive; APJ antag: inactive; APJ agonist: inactive

Results for COc1ccc2cc(C(=O)N3CCN(c4ccccc4OC)CC3)[nH]c2c1 ?
CXCR6 inh: inactive; hiPSC survival: inactive; EBI2 block: 74.5; CCR6 antagonist: inactive; APJ antag: inactive; APJ agonist: inactive; EBI2 antag conf: inactive; EBI2 agonist: inactive; bGal cs: inactive

What do the screens show for `O=C(COC(=O)CCC(=O)c1cccs1)Nc1ccccc1C(F)(F)F`?
CXCR6 inh: inactive; hiPSC survival: inactive; EBI2 block: inactive; CCR6 antagonist: inactive; APJ antag: inactive; APJ agonist: inactive

What do the screens show for `Cc1ccc(SCC(=O)NCCC2=CCCCC2)cc1`?
CXCR6 inh: inactive; hiPSC survival: inactive; EBI2 block: 38; CCR6 antagonist: inactive; APJ antag: inactive; APJ agonist: inactive; EBI2 antag conf: inactive; EBI2 agonist: inactive; bGal cs: inactive

Results for OC[C@@H]1CN(Cc2ccc(Cl)cc2)C[C@H](n2cnc3c(NC4CCC4)ncnc32)O1 ?
CXCR6 inh: inactive; hiPSC survival: inactive; EBI2 block: 44; EBI2 antag conf: inactive; EBI2 agonist: inactive; bGal cs: inactive
